Results taken from ChEMBL document CHEMBL3414513, “Synthesis and biological evaluation of betulonic acid derivatives as antitumor agents” (Eur J Med Chem, 2015).
Activity calls are given as the source filed them. No cut-off for these calls is given here.

Experiments:
MCF7 [1] = assay: Cytotoxicity against human MCF7 cells after 72 hrs by MTT assay; assay type: functional, cell-based; settings: for IC50: MCF7, 72 h
Summary of the method: (§1)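 Cancer lines grown in RPMI 1640 with 10% heat-inactivated FBS, 37 °C, 5% CO2. Cells trypsinized at 80-90% confluence, seeded at 2×10^3/well overnight, then given compounds (DMSO stocks diluted in medium) at various concentrations for 72 h at 37 °C. Controls: 0.1% DMSO negative, adriamycin positive. MTT (5 mg/ml) added for 4 h, formazan dissolved in SDS 12 h, A595 read. IC50 from dose-response curves.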

MGC-803 [2] = assay: Selectivity index, ratio of IC50 for mouse NIH/3T3 cells to IC50 for human MGC803 cells; assay type: functional
Summary of the method: (§2)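 Index is the IC50 in normal NIH3T3 cells divided by the IC50 in each cancer line. […] HCPT and adriamycin were used as positive controls.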

[3] = (§3) Cytotoxicity against human PC3 cells after 72 hrs by MTT assay; assay type: functional, cell-based; settings: PC-3, 72 h
Summary of the method: as §1, with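 “Cells” for “Cancer lines grown in RPMI 1640 with 10% heat-inactivated FBS, 37 °C, 5% CO2. Cells”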

PC-3 [4] = assay: as §3; assay type: functional, cell-based
Summary of the method: as §1, with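 “Cells” for “Cancer lines grown in RPMI 1640 with 10% heat-inactivated FBS, 37 °C, 5% CO2. Cells”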

A-375 [5] = assay: Selectivity index, ratio of IC50 for mouse NIH/3T3 cells to IC50 for human A375 cells; assay type: functional; summary of the method: as §2
A-375 [6] = assay: Cytotoxicity against human A375 cells after 72 hrs by MTT assay; assay type: functional, cell-based; settings: for IC50: A-375, 72 h; summary of the method: as §1
Bcap37 [7] = assay: Selectivity index, ratio of IC50 for mouse NIH/3T3 cells to IC50 for human Bcap37 cells; assay type: functional; summary of the method: as §2
MGC-803 [8] = assay: Cytotoxicity against human MGC803 cells after 72 hrs by MTT assay; assay type: functional, cell-based; settings: for IC50: MGC-803, 72 h; summary of the method: as §1
MCF7 [9] = assay: Selectivity index, ratio of IC50 for mouse NIH/3T3 cells to IC50 for human MCF7 cells; assay type: functional; summary of the method: as §2
PC-3 [10] = assay: Selectivity index, ratio of IC50 for mouse NIH/3T3 cells to IC50 for human PC3 cells; assay type: functional; summary of the method: as §2
Bcap37 [11] = assay: Cytotoxicity against human Bcap37 cells after 72 hrs by MTT assay; assay type: functional, cell-based; settings: for IC50: Bcap37, 72 h; summary of the method: as §1
MGC-803 [12] = assay: Induction of apoptosis in human MGC803 cells assessed as appearance of compact condensed and crescent shaped cells at 10 uM after 48 hrs by Hoechst 33258 staining-based fluorescence microscopic analysis; assay type: functional, cell-based
Summary of the method: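 MGC-803 cells seeded at 5×10^4 cells/mL in 6-well plates; medium replaced with fresh medium plus 10% FBS and compound (10 µM, 48 h), DMSO negative control. Cells washed, fixed in 4% paraformaldehyde 10 min, stained with Hoechst 33258 for 5 min, washed, then nuclear morphology viewed by fluorescence microscopy (excitation 350 nm, emission 460 nm).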

MGC-803 [13] = assay: Induction of apoptosis in human MGC803 cells assessed as DNA fragmentation at 10 uM after 48 hrs by TUNEL assay; assay type: functional, cell-based
Summary of the method: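 MGC-803 cells seeded at 5×10^4 cells/mL in 6-well plates; medium replaced with fresh medium plus 10% FBS and compound (10 µM, 48 h), DMSO negative control. Fixed in 4% paraformaldehyde 40 min, permeabilized 2 min on ice, peroxidase quenched (0.3% H2O2/methanol, 20 min RT), TdT/biotin-dUTP 60 min 37 °C, streptavidin-HRP 30 min, then DAB. Brown precipitate under light microscopy scored apoptotic.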

Compound	Activity (MCF7 [1])	IC50 (MCF7 [1]) [µM]	Ratio IC50 (MGC-803 [2])	IC50 [3] [µM]	Activity (PC-3 [4])	Ratio IC50 (A-375 [5])	Activity (A-375 [6])	IC50 (A-375 [6]) [µM]	Ratio IC50 (Bcap37 [7])	Activity (MGC-803 [8])	IC50 (MGC-803 [8]) [µM]	Ratio IC50 (MCF7 [9])	Ratio IC50 (PC-3 [10])	Activity (Bcap37 [11])	IC50 (Bcap37 [11]) [µM]	Activity (MGC-803 [12])	Activity (MGC-803 [13])
C=C(C)[C@@H]1CC[C@]2(C(=O)OCCCCN3CCCC3)CC[C@]3(C)[C@H](CC[C@@H]4[C@@]5(C)CCC(=O)C(C)(C)[C@@H]5CC[C@]43C)[C@@H]12	Dose-dependent effect	5.4	7.18	6.7	Dose-dependent effect	3.38	Dose-dependent effect	8.5	6.11	Dose-dependent effect	4	5.31	4.28	Dose-dependent effect	4.7		
C=C(C)[C@@H]1CC[C@]2(C(=O)OCCN3CCN(C(=O)c4ccc(F)c(F)c4)CC3)CC[C@]3(C)[C@H](CC[C@@H]4[C@@]5(C)CCC(=O)C(C)(C)[C@@H]5CC[C@]43C)[C@@H]12	Dose-dependent effect	3.7	4.2	4.6	Dose-dependent effect	2.57	Dose-dependent effect	7.2	4.74	Dose-dependent effect	4.4	5	4.02	Dose-dependent effect	3.9		
C=C(C)[C@@H]1CC[C@]2(C(=O)OCCCCN(CC)CC)CC[C@]3(C)[C@H](CC[C@@H]4[C@@]5(C)CCC(=O)C(C)(C)[C@@H]5CC[C@]43C)[C@@H]12	Dose-dependent effect	7.9	6.15	4.4	Dose-dependent effect	2.54	Dose-dependent effect	9.2	4.5	Dose-dependent effect	3.8	2.96	5.32	Dose-dependent effect	5.2		
C=C(C)[C@@H]1CC[C@]2(C(=O)OCCN3CCN(C(=O)c4ccccc4)CC3)CC[C@]3(C)[C@H](CC[C@@H]4[C@@]5(C)CCC(=O)C(C)(C)[C@@H]5CC[C@]43C)[C@@H]12	Dose-dependent effect	4.7	7.62	4.1	Dose-dependent effect	6.41	Dose-dependent effect	6.3	5.46	Dose-dependent effect	5.3	8.6	9.85	Dose-dependent effect	7.4		
C=C(C)[C@@H]1CC[C@]2(C(=O)OCCN3CCN(C(=O)c4ccccc4C)CC3)CC[C@]3(C)[C@H](CC[C@@H]4[C@@]5(C)CCC(=O)C(C)(C)[C@@H]5CC[C@]43C)[C@@H]12	Dose-dependent effect	5.4	4.69	8.7	Dose-dependent effect	4.69	Dose-dependent effect	4.5	3.3	Dose-dependent effect	4.5	3.91	2.43	Dose-dependent effect	6.4		
C=C(C)[C@@H]1CC[C@]2(C(=O)OCCN3CCN(C(=O)C(CC)CCCC)CC3)CC[C@]3(C)[C@H](CC[C@@H]4[C@@]5(C)CCC(=O)C(C)(C)[C@@H]5CC[C@]43C)[C@@H]12 (stereo partly specified)	Dose-dependent effect	15.4		> 20	Dose-dependent effect		Dose-dependent effect	> 20		Dose-dependent effect	13.4			Dose-dependent effect	18.7		
C=C(C)[C@@H]1CC[C@]2(C(=O)OCCBr)CC[C@]3(C)[C@H](CC[C@@H]4[C@@]5(C)CCC(=O)C(C)(C)[C@@H]5CC[C@]43C)[C@@H]12	Dose-dependent effect	> 20		> 20	Dose-dependent effect		Dose-dependent effect	> 20		Dose-dependent effect	> 20			Dose-dependent effect	> 20		
C=C(C)[C@@H]1CC[C@]2(C(=O)OCCCCBr)CC[C@]3(C)[C@H](CC[C@@H]4[C@@]5(C)CCC(=O)C(C)(C)[C@@H]5CC[C@]43C)[C@@H]12	Dose-dependent effect	> 20		> 20	Dose-dependent effect		Dose-dependent effect	> 20		Dose-dependent effect	> 20			Dose-dependent effect	> 20		
CC[C@@]1(O)C(=O)OCc2c1cc1n(c2=O)Cc2cc3cc(O)ccc3nc2-1 [HYDROXYCAMPTOTHECIN]		48.2		34.5	Dose-dependent effect		Dose-dependent effect	27.8		Dose-dependent effect	29.1			Dose-dependent effect	28.1	Active	Active
C=C(C)[C@@H]1CC[C@]2(C(=O)OCCCN(CC)CC)CC[C@]3(C)[C@H](CC[C@@H]4[C@@]5(C)CCC(=O)C(C)(C)[C@@H]5CC[C@]43C)[C@@H]12	Dose-dependent effect	7.3		7	Dose-dependent effect		Dose-dependent effect	9.3		Dose-dependent effect	6.8			Dose-dependent effect	6.1		
C=C(C)[C@@H]1CC[C@]2(C(=O)OCCCN3CCCC3)CC[C@]3(C)[C@H](CC[C@@H]4[C@@]5(C)CCC(=O)C(C)(C)[C@@H]5CC[C@]43C)[C@@H]12	Dose-dependent effect	8.4		7.6	Dose-dependent effect		Dose-dependent effect	8.3		Dose-dependent effect	7.4			Dose-dependent effect	9.2		
C=C(C)[C@@H]1CC[C@]2(C(=O)OCCN3CCN(C(=O)c4cccc(F)c4)CC3)CC[C@]3(C)[C@H](CC[C@@H]4[C@@]5(C)CCC(=O)C(C)(C)[C@@H]5CC[C@]43C)[C@@H]12	Dose-dependent effect	5.4		6.8	Dose-dependent effect		Dose-dependent effect	7.6		Dose-dependent effect	4.9			Dose-dependent effect	6.4		
